In ChEMBL document CHEMBL2417427, “High analgesic and anti-inflammatory in vivo activities of six new hybrids NSAIAs tetrahydropyran derivatives” (Bioorg Med Chem, 2013):
Active and inactive are the calls of the source. The rule behind the calls is not given here.

Legend:
[1] = Acute toxicity in po dosed Albino-Swiss mouse assessed as hyperactivity administered as single dose measured after 5 hrs until day 14; format: organism-based; settings: in vivo
How it was run: (§1)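 Oral single dose given as a suspension in 5% ethyl acetate (5 mL/kg), in increasing doses up to 2000 mg/kg, following WHO and OECD guidelines. Animals were observed from 5 h after dosing, then daily until day 14, for disorientation, hyperactivity, piloerection and hyperventilation. LD50 was fitted by nonlinear regression of percent deaths versus dose. n = 6 per group.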

[2] = test system: Mus musculus; test: Toxicity in Albino-Swiss mouse assessed as forced motor activity at 10 mg/kg, po measured after 60 mins by rota-rod test; format: organism-based; set-up: dose 10 mg/kg, route oral; settings: in vivo, 1 h
How it was run: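 Mice, 6 per group, trained twice the day before to stay 5 min on a rotating roller at 10 rev/min. Next day given 10 mg/kg p.o. (suspension in 5% ethyl acetate, 5 mL/kg) or vehicle, then placed on the roller 60 min later for 5 min. Read-out was number of falls; mean ± SD, ANOVA with Bonferroni.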

[3] = test system: Mus musculus; test: Toxicity in Albino-Swiss mouse assessed as spontaneous locomotor activity at 10 mg/kg, po measured after 60 mins by open-field test; format: organism-based; set-up: dose 10 mg/kg, route oral; settings: in vivo, 1 h
How it was run: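 Oral dosing at 10 mg/kg (5% ethyl acetate suspension, 5 mL/kg) or vehicle, 6 mice per group. At 60 min each mouse was placed alone in a chamber with the floor divided into 50 squares of 5 × 5 cm. Squares walked during 5 min were counted; mean ± SD, ANOVA with Bonferroni.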

[4] = test system: Mus musculus; test: Antinociceptive activity in po dosed Albino-Swiss mouse assessed as acetic acid-induced abdominal writhing compound administered 30 mins prior challenge measured over 30 mins post acetic acid challenge; format: functional; settings: Abdomen
How it was run: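 Mice were dosed orally at 1, 5 and 10 mg/kg as a suspension in 5% ethyl acetate vehicle (5 mL/kg). Acetic acid 1.2% (v/v) was then given ip, and writhes (abdominal contraction, body stretching, hind-limb extension) were counted for 30 min from injection. n = 6 per group. ED50 (µmol/kg) was obtained by sigmoidal dose-response nonlinear regression.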

[5] = Acute toxicity in po dosed Albino-Swiss mouse assessed as disorientation administered as single dose measured after 5 hrs until day 14; format: organism-based; settings: in vivo; how it was run: as §1
[6] = Acute toxicity in po dosed Albino-Swiss mouse assessed as hyperventilation administered as single dose measured after 5 hrs until day 14; format: organism-based; settings: in vivo; how it was run: as §1
[7] = Acute toxicity in po dosed Albino-Swiss mouse assessed as piloerection administered as single dose measured after 5 hrs until day 14; format: organism-based; settings: in vivo; how it was run: as §1
[8] = test system: Mus musculus; test: Antinociceptive activity in Albino-Swiss mouse assessed as increase in thermal-stimulus induced tail flick latency at 10 mg/kg, po measured over 20 to 120 mins; format: functional, organism-based; set-up: dose 10 mg/kg
How it was run: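 Mice, 6 per group, dosed orally at 10 mg/kg as a suspension in 5% ethyl acetate vehicle (5 mL/kg). Light intensity set so baseline latency fell at 4–6 s; animals outside this range were excluded. Two pre-dose latencies averaged as baseline, then six readings at 20-min intervals. Reported as percentage increase over baseline per time point, or as AUC (trapezoid rule) over 20–120 min.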

[9] = test system: Mus musculus; test: Ratio of diclofenac ED50 to compound ED50 for antinociceptive activity in po dosed Albino-Swiss mouse assessed as acetic acid-induced abdominal writhing compound administered 30 mins prior challenge measured over 30 mins post acetic acid challenge; format: functional, Abdomen

Structure (SMILES) | LD50 at 5 h [1] [mg/kg] | Activity [2] | Activity [3] | ED50 [4] [µmol/kg] | LD50 at 5 h [5] [mg/kg] | LD50 at 5 h [6] [mg/kg] | LD50 at 5 h [7] [mg/kg] | Activity [8] | Ratio ED50 [9]
CC(C(=O)OC[C@@H]1C[C@H](Cl)C[C@H](c2cccc3ccccc23)O1)c1cccc(C(=O)c2ccccc2)c1 (mixture of isomers) | > 2000 | Non-toxic | Non-toxic | 14 | > 2000 | > 2000 | > 2000 | Active | 
COc1ccc2cc(C(C)C(=O)OC[C@@H]3C[C@H](Cl)C[C@H](c4cccc5ccccc45)O3)ccc2c1 (mixture of isomers) | > 2000 | Non-toxic | Non-toxic | 4.6 | > 2000 | > 2000 | > 2000 | Active | 
CC(C)Cc1ccc(C(C)C(=O)OC[C@@H]2C[C@H](Cl)C[C@H](c3cccc4ccccc34)O2)cc1 (mixture of isomers) | > 2000 | Non-toxic | Non-toxic | 10.3 | > 2000 | > 2000 | > 2000 | Active | 
O=C(Cc1ccccc1Nc1c(Cl)cccc1Cl)OC[C@@H]1C[C@H](Cl)C[C@H](c2cccc3ccccc23)O1 (racemic) | > 2000 | Non-toxic | Non-toxic | 3.17 | > 2000 | > 2000 | > 2000 | Active | >10
OC[C@@H]1C[C@H](Cl)C[C@H](c2cccc3ccccc23)O1 (racemic) |  |  |  | 28 |  |  |  |  | 
CC(=O)Oc1ccccc1C(=O)OC[C@@H]1C[C@H](Cl)C[C@H](c2cccc3ccccc23)O1 (racemic) | > 2000 | Non-toxic | Non-toxic | 20.4 | > 2000 | > 2000 | > 2000 | Active | 
COc1ccc2c(c1)c(CC(=O)OC[C@@H]1C[C@H](Cl)C[C@H](c3cccc4ccccc34)O1)c(C)n2C(=O)c1ccc(Cl)cc1 (racemic) | > 2000 | Non-toxic | Non-toxic | 13.8 | > 2000 | > 2000 | > 2000 | Active | 
CC(=O)Oc1ccccc1C(=O)O [ASPIRIN] |  |  |  | 44.2 |  |  |  |  | 
O=C(O)Cc1ccccc1Nc1c(Cl)cccc1Cl [DICLOFENAC POTASSIUM] |  |  |  | 32.5 |  |  |  |  | 
CC(C)Cc1ccc(C(C)C(=O)O)cc1 (stereo unspecified) [IBUPROFEN] |  |  |  | 60.3 |  |  |  |  | 
COc1ccc2c(c1)c(CC(=O)O)c(C)n2C(=O)c1ccc(Cl)cc1 [INDOMETHACIN] |  |  |  | 72.6 |  |  |  |  | 
CC(C(=O)O)c1cccc(C(=O)c2ccccc2)c1 (stereo unspecified) [KETOPROFEN] |  |  |  | 46.6 |  |  |  |  | 
COc1ccc2cc([C@H](C)C(=O)O)ccc2c1 [NAPROXEN] |  |  |  | 21.8 |  |  |  |  | 
